Source: ChEMBL document CHEMBL4011639, “Discovery of Novel Nucleotide Prodrugs with Improved Potency Against HCV Variants Carrying NS5B S282T Mutation” (J Med Chem, 2017)

Tests used:
[1] = target: Adenosine 5'-monophosphoramidase HINT1 (Homo sapiens, UniProt P49773); experiment: Drug metabolism in human HuH7 cells assessed as HINT1-mediated ((2R,3R,4R,5R)-5-(4-butyramido-2-oxopyrimidin-1(2H)-yl)-4-fluoro-3-hydroxy-4-methyltetrahydrofuran-2-yl)methyl dihydrogen phosphate metabolite formation at 50 uM after 48 hrs by LC/MS/MS analysis; assay type: ADME, cell-based
Procedure, shortened: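 Huh-7 cells plated at 0.35 million/mL in DMEM with 10% FBS (about 1 million per well at dosing) and grown 18 h. At each time point cells were washed with cold saline and lysed in methanol with internal standard. Semiquantified by LC/MS/MS MRM as Δ mean peak-area ratio relative to t0.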

Mus musculus = experiment: Subacute toxicity in ICR mouse assessed as body weight loss at 100 to 1000 mg/kg, administered once a day via oral gavage for 14 days; assay type: organism-based; conditions: in vivo, 336 h
Procedure, shortened: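 ICR mice, 22−25 g, 5 per sex per group, gavaged daily for 14 days at 100, 500 or 1000 mg/kg in 30% PEG400/30% Tween 20/20% corn oil/20% water, with a vehicle control group. Observed daily for body weight change, skin and fur, inflammation and necrosis. Animals anesthetized on day 15; organ weights (liver, kidney) taken. Serum SGOT/SGPT compared with controls.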

Adenosine 5'-monophosphoramidase HINT1, sequence (P49773 whole entry): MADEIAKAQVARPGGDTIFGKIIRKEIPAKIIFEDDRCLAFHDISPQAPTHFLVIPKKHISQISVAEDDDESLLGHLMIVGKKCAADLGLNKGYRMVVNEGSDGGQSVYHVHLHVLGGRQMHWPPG

For `CCCC(=O)Nc1ccn([C@@H]2O[C@H](CO[P@@](=O)(N[C@@H](C)C(=O)OC(C)C)Oc3ccccc3)[C@@H](O)[C@@]2(C)F)c(=O)n1`, the Drug metabolism [1] was “Metabolite_Notdetected” and the Activity (Mus musculus) was “Non-Toxic”.
